# From ChEMBL document CHEMBL3525992, “Identification of 20(S)-protopanaxadiol metabolites in human liver microsomes and human hepatocytes” (Drug Metab Dispos, 2011)
# Assays:
# [1] = Drug excretion in Sprague-Dawley rat feces treated with 20(S)-protopanaxadiol at 100 mg/kg/day, po qd for 11 days administered via gavage by liquid chromatography-electrospray ionization ion trap mass spectrometry; format: ADME, organism-based; parameters: route oral; conditions: in vivo, 264 h
# Outline: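 PPD given by gavage at 10 mg/ml in 0.5% carboxymethyl cellulose sodium, 0.5% polysorbate-80 and 99% saline; 20 rats, one per metabolic cage. Feces collected over 0–288 h (48 h after last dose), blanks taken before dosing, frozen at -20°C.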
# Hepatocyte [2] = assay: Drug level in human hepatocytes treated with 20(S)-protopanaxadiol at 50 uM after 180 mins by liquid chromatography-electrospray ionization ion trap mass spectrometry; format: ADME, cell-based; conditions: 3 h
# Outline: (§1)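 Human hepatocytes (2 million cells/ml) in Williams' E medium with substrate 50 µM, 0.5% (v/v) final MeOH, 37°C for 3 h. Negative controls were substrate at 0 h and no substrate at 3 h. Quenched with equal volume acetonitrile, in duplicate. Methanol was added, then centrifugation, dry-down and reconstitution. Analysed by C8 reversed-phase LC with formic acid/methanol–ammonium acetate gradient, ESI ion trap MSⁿ, m/z 100–800.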
# Liver microsome [3] = assay: Retention time of the compound in mixed human liver microsomes treated with 20(S)-protopanaxadiol at 50 uM after 60 mins by liquid chromatography-electrospray ionization ion trap mass spectrometry; format: ADME; conditions: 1 h
# Outline: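 Pooled HLM protein 1.0 mg/ml with substrate 50 µM in 100 mM potassium phosphate pH 7.4, 0.1% (v/v) final MeOH. Preincubated 3 min at 37°C, started with 2.0 mM NADPH, incubated 60 min. Stopped with equal volume ice-cold acetonitrile. Controls lacked NADPH or substrate, in duplicate. Analysed on C8 reversed-phase column, formic acid methanol/ammonium acetate gradient, ESI ion trap MSⁿ.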
# Liver microsome [4] = assay: Drug metabolism in mixed human liver microsomes assessed as metabolite 7-2 ((2S,3S,4S,5R,6S)-6-(2-((2R,5S)-5-((3S,5R,8R,9R,10R,12R,14R,17S)-3,12-dihydroxy-4,4,8,10,14-pentamethylhexadecahydro-1H-cyclopenta[a]phenanthren-17-yl)-5-methyltetrahydrofuran-2-yl)propan-2-yloxy)-3,4,5-trihydroxytetrahydro-2H-pyran-2-carboxylic acid) formation at 50 uM after 120 mins by liquid chromatography-electrospray ionization ion trap mass spectrometry in presence of UDPGA; format: ADME
# Outline: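 Pooled human liver microsomes, 1.0 mg/ml protein, in 50 mM Tris-HCl pH 7.4 with 10 mM MgCl₂, 2 mM UDPGA and 25 µg/mL alamethicin. Preincubated 3 min at 37°C, started with substrate 50 µM (final MeOH 0.1%), run 120 min, stopped with ice-cold acetonitrile. Time-0 controls; duplicates. Analysed by LC/ESI ion-trap MSn.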
# [5] = Retention time of the compound treated with 20(S)-protopanaxadiol at 100 uM measured after 60 mins by liquid chromatography-electrospray ionization ion trap mass spectrometry in presence of 10 uM 3-chloroperoxybenzoic acid; format: physicochemical; conditions: 1 h
# Outline: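 PPD 100 µM oxidised chemically with m-CPBA 10 µM in CH₂Cl₂, stirred at room temperature for 15 and 60 min. Mixture poured into Na₂CO₃-saturated ice water and extracted three times with ether before LC/MS analysis.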
# Hepatocyte [6] = assay: Retention time of the compound in human hepatocytes treated with 20(S)-protopanaxadiol at 50 uM after 180 mins by liquid chromatography-electrospray ionization ion trap mass spectrometry; format: ADME, cell-based; conditions: 3 h; outline: as §1
SMILES,Drug excretion [1],Drug metabolism (Hepatocyte [2]),Retention_time (Liver microsome [3]) [min],Drug metabolism (Liver microsome [4]),Retention_time [5] [min],Retention_time (Hepatocyte [6]) [min]
CC(C)(O)[C@H]1CC[C@@](C)([C@H]2CC[C@]3(C)[C@@H]2[C@H](O)C[C@@H]2[C@@]4(C)CCC(=O)C(C)(C)[C@@H]4CC[C@]23C)O1,metabolite_detected,metabolite_detected,19.7,–,–,–
CC(C)(O)[C@H]1CC[C@@](C)([C@H]2CC[C@]3(C)[C@@H]2[C@H](O)C[C@@H]2[C@@]4(C)CC[C@H](O)C(C)(C)[C@@H]4CC[C@]23C)O1,metabolite_detected,metabolite_detected,19.8,metabolite_detected,19.8,–
CC(C)(O)[C@@H]1CC[C@@](C)([C@H]2CC[C@]3(C)[C@@H]2[C@H](O)C[C@@H]2[C@@]4(C)CCC(=O)C(C)(C)[C@@H]4CC[C@]23C)O1,metabolite_detected,metabolite_detected,19.1,–,–,–
CC(C)(O)[C@@H](O)CC[C@](C)(O)[C@H]1CC[C@]2(C)[C@@H]1[C@H](O)C[C@@H]1[C@@]3(C)CC[C@H](O)C(C)(C)[C@@H]3CC[C@]12C,–,–,–,–,–,13.2
CC1(C)O[C@H]1CC[C@](C)(O)[C@H]1CC[C@]2(C)[C@@H]1[C@H](O)C[C@@H]1[C@@]3(C)CC[C@H](O)C(C)(C)[C@@H]3CC[C@]12C,metabolite_detected,metabolite_detected,18.7,–,18.7,–
